From PubChem BioAssay
TRPC4 block – inhibitors of mouse TRPC4 channel | Q9QUQ5 | HEK293 TRPC4beta/mu-opioid, DAMGO-evoked Fluo4 calcium flux; stronger effect = lower value | B-score at 10 µM | 0.39% of 300,000 active | AID 2247;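 active = B-score over 3 SD under the library average, no early fluorescence shift, positive overall ratio signal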
Target sequence (Q9QUQ5 whole entry, looked up): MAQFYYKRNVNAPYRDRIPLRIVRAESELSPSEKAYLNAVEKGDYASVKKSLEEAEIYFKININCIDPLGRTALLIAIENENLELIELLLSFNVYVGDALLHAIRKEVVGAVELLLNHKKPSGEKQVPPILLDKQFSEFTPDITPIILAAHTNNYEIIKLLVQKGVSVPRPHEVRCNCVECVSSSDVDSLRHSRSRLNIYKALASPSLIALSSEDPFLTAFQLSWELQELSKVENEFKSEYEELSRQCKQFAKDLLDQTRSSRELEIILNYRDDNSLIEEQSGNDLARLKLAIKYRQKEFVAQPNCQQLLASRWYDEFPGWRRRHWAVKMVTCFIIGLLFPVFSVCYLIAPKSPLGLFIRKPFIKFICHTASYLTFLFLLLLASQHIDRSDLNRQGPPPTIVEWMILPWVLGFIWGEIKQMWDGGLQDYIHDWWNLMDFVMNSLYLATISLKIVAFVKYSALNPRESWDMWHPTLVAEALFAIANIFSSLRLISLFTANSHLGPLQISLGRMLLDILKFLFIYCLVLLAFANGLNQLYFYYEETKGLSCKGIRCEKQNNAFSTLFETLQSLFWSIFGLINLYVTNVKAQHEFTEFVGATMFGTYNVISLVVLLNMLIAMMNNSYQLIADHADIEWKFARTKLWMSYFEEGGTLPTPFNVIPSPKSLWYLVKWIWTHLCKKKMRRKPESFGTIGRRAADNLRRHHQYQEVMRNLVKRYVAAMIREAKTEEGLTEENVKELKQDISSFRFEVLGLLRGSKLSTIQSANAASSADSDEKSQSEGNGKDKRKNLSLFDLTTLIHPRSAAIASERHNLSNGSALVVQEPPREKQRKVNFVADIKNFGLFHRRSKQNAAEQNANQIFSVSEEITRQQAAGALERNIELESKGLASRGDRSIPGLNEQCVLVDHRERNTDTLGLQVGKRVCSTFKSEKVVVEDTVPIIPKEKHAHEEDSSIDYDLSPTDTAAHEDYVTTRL
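Assay system: TRPC4beta/mu-opioid receptor HEK293 cell line; compound dosing: single concentration per test compound; detection: Fluo4 Ca2+ flux fluorescence; evaluation: per-well B score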
TRPC6 inh – blocks the mouse TRPC6 cation channel; AID 2553; B-score at 10 µM; HEK293-TRPC6, membrane potential dye, ACh-evoked depolarization; stronger effect = lower value; 1.1% of 310,000 active; Q61143;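 active = B-score under library mean minus 3 SD, initial fluorescence not abnormally high, positive integrated signal ratio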;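 also: B-score derived from integrated fluorescence ratio over the kinetic read; more negative B-score means stronger inhibition of depolarization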
Kir21 block – inhibitors of mouse Kir2.1 inward-rectifier potassium channel; HEK293-Kir2.1, FluxOR thallium flux fluorescence; stronger effect = lower value; P35561; B-score at 10 µM; AID 1672; 0.85% of 310,000 active;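 active = fluorescence ratio B-score at or below minus 3 SD of library scores, with starting-brightness B-score within 2 SD, cut at about -4.2 in these data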;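 also: channel flux triggered by added potassium and thallium sulfate stimulus; B-score of peak minus minimum fluorescence over baseline after thallium stimulus; more negative B-score means stronger Kir2.1 block with less thallium influx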
TRPC6 act – mouse TRPC6 channel activation | 0.13% of 310,000 active | HEK293-TRPC6 membrane potential dye fluorescence; stronger effect = higher value | AID 2550 | Q61143 | B-score at 10 µM;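 active = B-score of the integrated fluorescence ratio above library mean plus 3 SD, and starting fluorescence ratio within library mean plus 5 SD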;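 also: higher score means more depolarization so channel activation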
TRPC4 act – activators of mouse TRPC4 channel. AID 2237. HEK293 TRPC4beta/mu-opioid, Fluo4 calcium fluorescence; stronger effect = higher value. B-score at 10 µM. 0.49% of 310,000 active. Q9QUQ5;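 active = B-score above 5 SD of library B-scores, and initial fluorescence ratio not above library mean plus 5 SD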;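 also: positive B-score marks a calcium rise read as TRPC4 activation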
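Incubation: 45 min room-temperature Fluo4 loading, 110 s read / System: HEK293 cells stably co-expressing mouse TRPC4beta and mu-opioid receptor / Signal: Fluo4 fluorescence, kinetic / Control set: buffer (low) and maximal DAMGO (high) / Measure: integrated baseline-normalised fluorescence ratio, converted to per-well B score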
TRPC4 potent – allosterically enhances the mouse TRPC4 cation channel; Q9QUQ5; HEK293 TRPC4beta/mu-opioid, DAMGO EC20, Fluo-4 Ca2+ flux; stronger effect = higher value; B-score at 10 µM; 0.42% of 310,000 active; AID 2227;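 active = B-score of calcium response area above 5 SD of library B-scores, with initial fluorescence ratio within 5 SD of library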
TRPC4 spec 2 – mouse TRPC4 off-target activity of TRPC6 inhibitors, second screen | shares compounds with TRPC6 inh | HEK293 TRPC4/MOR, membrane potential dye fluorescence; channel activated by saturating DAMGO dose | inhibition, % at 10 µM | 42% of 920 active;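 active = compounds whose fluorescence signal differed from control wells by over 3 SD, either direction, in both duplicate plates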
TRPC4 spec – selectivity of TRPC6 inhibitors: effect on mouse TRPC4. shares compounds with TRPC6 inh. HEK293 TRPC4/mu-opioid, membrane potential fluorescence. activity change, negative = inhibition, % at 10 µM. 61% of 920 active. AID 2777;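 active = rise or fall in signal beyond 3 SD of buffer-only wells in both replicate plates, either sign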;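 also: integrated kinetic ratio of fluorescence range over baseline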
HEK293 MPD ctr 2-1 – second counter-screen for TRPC6 inhibitors: parental HEK293 cells. shares compounds with TRPC6 inh. parental HEK293 membrane potential dye fluorescence; maximal acetylcholine challenge after compound addition. signal change vs control, % at 10 µM. 31% of 920 active. AID 2779;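 active = membrane potential signal moving either way by over 3 SD of the maximum-effect control, in both duplicate plates, meaning non-specific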
HEK293 MPD ctr-1 – parental HEK293 nonspecific activity of TRPC6 inhibitors. shares compounds with TRPC6 inh. parental HEK293 membrane potential dye fluorescence. membrane potential signal change, % at 10 µM. 60% of 920 active;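 active = membrane potential signal shifting up or down by more than 3 SD of buffer-only wells, on both duplicate plates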
HEK293 MPD ctr-2 – parental HEK293 nonspecific activity of TRPC6 modulators; 51% of 2,400 active; membrane potential dye fluorescence; shares compounds with TRPC6 inh; AID 488924; membrane potential signal change, % at 10 µM;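 active = membrane potential signal moves up or down beyond 5 SD from buffer-only wells, on both duplicate plates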
HEK293 MPD ctr 2-2 – second counter-screen for TRPC6 modulators: effect in parental HEK293 cells | shares compounds with TRPC6 inh | membrane potential dye fluorescence; after compound, maximal acetylcholine stimulation | inhibition, % at 10 µM | 14% of 2,400 active | AID 488926;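 active = membrane potential signal drops by more than 5 SD from the mean control signal, in both duplicate plates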
TRPC4 ctr mod – tests whether TRPC6 modulators also affect mouse TRPC4; shares compounds with TRPC6 inh; HEK293 TRPC4/mu-opioid, membrane potential fluorescence; percent change from control (negative = decrease, positive = increase), % at 10 µM; 69% of 2,400 active; AID 488927;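 active = membrane potential signal moved up or down beyond 5 SD of buffer control wells, in both duplicate plates, actives on both sides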
TRPC4 ctr inh 2 – second check of whether TRPC6 modulators also affect mouse TRPC4; AID 488928; inhibition, % at 10 µM; HEK293 TRPC4/mu-opioid, membrane potential dye fluorescence; stimulated with maximal-effect DAMGO; shares compounds with TRPC6 inh; 55% of 2,400 active;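 active = drop in membrane potential signal beyond 5 SD of the control wells in both duplicate plates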;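 also: TRPC4 counter screen for TRPC6 hits run under conditions tuned for TRPC6 not TRPC4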
TRPC6 inh conf – confirmation of mouse TRPC6 inhibitors. inhibition, % at 10 µM. HEK293-TRPC6, membrane potential dye, ACh-evoked depolarization. AID 488960. shares compounds with TRPC6 inh. 43% of 3,300 active;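 active = fluorescence ratio falls more than 5 SD below the full-stimulation control mean, in both duplicate runs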;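 also: integrated fluorescence ratio of peak minus minimum over baseline after agonist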
TRPC6 act confirm – confirmation of mouse TRPC6 activators. HEK293-TRPC6 membrane potential dye fluorescence, FDSS. activation, % at 10 µM. shares compounds with TRPC6 inh. 11% of 2,800 active;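 active = ratio signal rise beyond 5 SD above unstimulated control wells' mean, seen in both duplicate runs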
A number is an active result; i = inactive; nt = not tested or not shown; ! = not active in a repeat. Only some compounds are listed: those with a hit (about 2.9% of all), similar ones and a draw of the others.

SMILES | TRPC4 block | TRPC6 inh | Kir21 block | TRPC6 act | TRPC4 act | TRPC4 potent | HEK293 MPD ctr-2 | HEK293 MPD ctr 2-2 | TRPC4 ctr mod | TRPC4 ctr inh 2 | TRPC6 inh conf | TRPC6 act confirm | others
Cc1cc(OC(C)C(=O)NCC(O)c2ccccc2)c2c3c(c(=O)oc2c1)CCCC3 (stereo not given) | i | i | i | i | i | i | nt | nt | nt | nt | nt | nt
Cc1cnc(NC(=O)CN2CCCCC2)s1 | i | i | i | i | i | i | nt | nt | nt | nt | nt | nt
CCn1ccnc1CN1CCCC(C(=O)c2ccc(SC)cc2)C1 (stereo not given) | i | -5 | i | i | i | i | i | i | 15% | i | 54% | nt
CC(=O)O[C@H]1CC[C@@]2(C)[C@H](C1)C(=O)C[C@H]1[C@@H]3CC[C@@H]4[C@@H](CN5C[C@@H](C)CC[C@H]5[C@@]4(C)O)[C@@H]3C[C@@H]12 | i | i | i | i | i | i | nt | nt | nt | nt | nt | nt
CCC(C)N1CCN(C(=O)Cc2ccccc2)CC1 (stereo not given) | i | -7.1 | i | i | i | i | nt | nt | nt | nt | i | i | TRPC4 spec 2=i;TRPC4 spec=i;HEK293 MPD ctr 2-1=i;HEK293 MPD ctr-1=i
CCN1CCC2(CC1)NC(=O)c1ccccc1O2 | i | i | i | i | i | i | nt | nt | nt | nt | nt | nt
COc1cc2c(cc1OC)-c1c(OC)c(OC)cc3c1C(C2)N(C)CC3 (stereo not given) | i | -5.4 | i | i | i | i | -234% | i | -44% | 51% | 53% | i
CCC[N+]12CCC(CC1)C(=C(c1ccccc1)c1ccccc1)C2 | i | -5.8 | i | i | i | i | i | i | 14% | i | 64% | nt
OC(Cc1ccccc1)(c1ccccc1)C1CN2CCC1CC2 (stereo not given) | i | -5.4 | i | i | i | i | 152% | i | 33% | i | 52% | nt
COc1cccc(NP(=O)(Oc2ccc(Cl)cc2)Oc2ccc(Cl)cc2)c1 | i | i | i | i | i | i | nt | nt | nt | nt | nt | nt
CCOC(=O)C1(CCc2ccccc2)CCN(CC(O)CO)CC1 (stereo not given) | i | i | i | i | i | i | nt | nt | nt | nt | nt | nt
Cc1ccc(-c2nc3ccccc3c(=O)n2-c2cc(C)ccn2)cc1 | i | i | i | i | i | i | nt | nt | nt | nt | nt | nt
CN1CCC(OC(=O)Cc2ccccc2)CC1 | i | i | i | i | i | i | nt | nt | nt | nt | nt | nt
COc1cccc(CNCCc2ccc(F)cc2)c1 | i | i | i | i | i | i | nt | nt | nt | nt | nt | nt
CN(C)c1ccc(CN2CC=C(c3ccc(F)cc3)CC2)cc1 | i | -7.9 | i | i | i | i | nt | nt | nt | nt | i | i | TRPC4 spec 2=75%;TRPC4 spec=i;HEK293 MPD ctr 2-1=i;HEK293 MPD ctr-1=i
CCCCc1nc(N2CCNCC2)c(C#N)c2c1CSC(C)(C)C2 | i | -7.8 | i | i | i | i | nt | nt | nt | nt | i | i | TRPC4 spec 2=44%;TRPC4 spec=i;HEK293 MPD ctr 2-1=i;HEK293 MPD ctr-1=0.9%
CC(Cc1ccccc1)NC(N)=O (stereo not given) | i | i | i | i | i | i | nt | nt | nt | nt | nt | nt
CC(C)OCCCNC(=O)c1c(N)n(CC2CCCO2)c2nc3ccccc3nc12 (stereo not given) | i | -5 | i | i | i | i | 124% | i | 23% | i | i | nt
CC(C)[N+](C)(CCC(C(N)=O)(c1ccccc1)c1ccccc1)C(C)C | i | -6.6 | i | i | i | i | i | 101% | i | i | 88% | i
Cc1ccc(-c2nc3ccccc3c(=O)n2-c2cccc(C)n2)cc1 | i | -6 | i | i | i | i | i | i | i | i | i | i
CC[n+]1c(/C=C/N(C)c2ccccc2)sc2ccc(Cl)cc21 | i | -6.28 | i | i | i | i | i | 95.5% | i | 35.5% | 46.0% | i
N#CC(C#N)=NNc1ccc(-n2ccc(C(F)(F)F)n2)cc1 | i | -9.2 | -6 | i | i | i | 170% | i | 27% | 71% | 62% | i
COc1cc2c(cc1OC)-c1c3c(cc4c1[C@@H](C2)N(C)CC4)OCO3 | i | -8 | i | i | i | i | -194% | 76% | -35% | 52% | 56% | i
OC(CNCCc1c[nH]c2ccccc12)c1ccccc1 (stereo not given) | i | i | i | i | i | i | nt | nt | nt | nt | nt | nt
CCOc1cc2c(cc1OCC)-n1cccc1C(c1cc(OC)ccc1F)NC2 (stereo not given) | i | i | i | i | i | i | nt | nt | nt | nt | nt | nt
O=C(c1ccc(Cl)cc1)C1CCCN(C2CCSCC2)C1 (stereo not given) | -5 | -7 | i | i | i | i | 129.5% | i | 28.0% | 49.5% | 44.5% | nt
C[C@H]1OC[C@@H](C[N+](C)(C)C)O1 | i | -6.71 | i | i | 88 | i | nt | nt | nt | nt | 70.1% | nt | TRPC4 spec 2=i;TRPC4 spec=34.0%;HEK293 MPD ctr 2-1=i;HEK293 MPD ctr-1=4.8%
OC(Cn1c2ccccc2c2ccccc21)C[n+]1cccc2ccccc21 (stereo not given) | i | -6.7 | -5.2 | i | i | i | nt | nt | nt | nt | 59% | i | TRPC4 spec 2=i;TRPC4 spec=-28%;HEK293 MPD ctr 2-1=i;HEK293 MPD ctr-1=-334%
COc1ccc(-n2nc(C(=O)NCC(=O)N3CCC4(CC3)OCCO4)c3ccccc3c2=O)cc1Cl | i | i | i | i | i | i | nt | nt | nt | nt | nt | nt
Cc1noc(C)c1CC(=O)N1CCCC(N2CCN(c3ccccc3F)CC2)C1 (stereo not given) | i | i | i | i | i | i | nt | nt | nt | nt | nt | nt
